Assay results as given in ChEMBL document CHEMBL1649165, “Activity profile in vitro of micafungin against Spanish clinical isolates of common and emerging species of yeasts and molds” (2009).
In brackets after ≈: the same amount, converted by molar mass.

What was measured:
Assay type in all cases: functional
Lewia infectoria = assay: Antimicrobial activity against Alternaria infectoria by broth microdilution method
In short: (§1)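 Clinical mould isolates, tested by broth microdilution using the AFST-EUCAST reference method for filamentous fungi. For echinocandins, the endpoint was the minimum effective concentration: the lowest drug concentration giving aberrant hyphal growth, read with an inverted microscope.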

Beauveria bassiana = assay: Antimicrobial activity against Beauveria bassiana by broth microdilution method; in short: as §1
Pichia norvegensis = assay: Antimicrobial activity against Candida norvegensis by broth microdilution method
In short: (§2)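 Clinical isolates from human patients, tested by broth microdilution using the AFST-EUCAST reference procedure for fermentative yeasts. The MIC was read per that reference method.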

Lecythophora hoffmannii = assay: Antimicrobial activity against Lecythophora hoffmannii by broth microdilution method; conditions: Coniochaeta hoffmannii
In short: (§3)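 Filamentous fungus clinical isolates tested by the AFST-EUCAST reference broth microdilution method for moulds. For echinocandins, the endpoint was the minimum effective concentration: the lowest drug concentration giving aberrant hyphal growth, read with an inverted microscope.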

Cladosporium = assay: Antimicrobial activity against Cladosporium spp. by broth microdilution method; in short: as §1
Candida parapsilosis = assay: Antimicrobial activity against Candida parapsilosis by broth microdilution method; conditions: Lodderomyces parapsilosis; in short: as §2
Kluyveromyces marxianus = assay: Antimicrobial activity against Candida kefyr by broth microdilution method; in short: as §2
Trichosporon jirovecii = assay: Antimicrobial activity against Trichosporon jirovecii by broth microdilution method; conditions: Cutaneotrichosporon jirovecii
In short: (§4)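 Nonfermentative yeast clinical isolates (Rhodotorula, Trichosporon) tested by broth microdilution. The EUCAST yeast recommendations were followed strictly, with one minor modification to improve growth. MIC was read as the endpoint.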

Saccharomyces cerevisiae = assay: Antimicrobial activity against Saccharomyces cerevisiae by broth microdilution method
Torulaspora delbrueckii = assay: Antimicrobial activity against Candida coliculosa by broth microdilution method; in short: as §2
Neurospora sitophila = assay: Antimicrobial activity against Chrysonilia sitophila by broth microdilution method; in short: as §1
[1] = system: Scopulariopsis brevicaulis; assay: Antimicrobial activity against Scopulariopsis brevicaulis by broth microdilution method; in short: as §3
Fusarium proliferatum = assay: Antimicrobial activity against Fusarium proliferatum by broth microdilution method; in short: as §1
Rhodotorula mucilaginosa = assay: Antimicrobial activity against Rhodotorula mucilaginosa by broth microdilution method; in short: as §4
[2] = system: Cunninghamella bertholletiae; assay: Antimicrobial activity against Cunninghamella bertholletiae by broth microdilution method; in short: as §1
Exophiala dermatitidis = assay: Antimicrobial activity against Exophiala dermatitidis by broth microdilution method
Fusarium verticillioides = assay: Antimicrobial activity against Fusarium verticillioides by broth microdilution method; in short: as §3
[3] = system: Kazachstania pintolopesii; assay: Antimicrobial activity against Candida pintolopesii by broth microdilution method; conditions: Arxiozyma pintolopesii; in short: as §2
Trichosporon dermatis = assay: Antimicrobial activity against Trichosporon dermatis by broth microdilution method; conditions: Cutaneotrichosporon dermatis; in short: as §4
[4] = system: Meyerozyma guilliermondii; assay: Antimicrobial activity against Candida guilliermondii by broth microdilution method; in short: as §2
Aspergillus fumigatus = assay: Antimicrobial activity against Aspergillus fumigatus by broth microdilution method; in short: as §1
Paecilomyces variotii = assay: Antimicrobial activity against Paecilomyces variotii by broth microdilution method; in short: as §3
Wickerhamomyces anomalus = assay: Antimicrobial activity against Candida pelliculosa by broth microdilution method; conditions: Hansenula anomala; in short: as §2
[5] = system: Cladophialophora bantiana; assay: Antimicrobial activity against Cladophialophora bantiana by broth microdilution method; in short: as §1
Rhodotorula glutinis = assay: Antimicrobial activity against Rhodotorula glutinis by broth microdilution method; in short: as §4
Scytalidium hyalinum = assay: Antimicrobial activity against Scytalidium hyalinum by broth microdilution method; conditions: Neoscytalidium hyalinum; in short: as §3
Candida albicans = assay: Antimicrobial activity against Candida albicans by broth microdilution method; in short: as §2
[6] = Antimicrobial activity against Rhizopus microsporus by broth microdilution method; in short: as §3
Fusarium reticulatum = assay: Antimicrobial activity against Fusarium reticulatum by broth microdilution method; in short: as §3
Alternaria alternata = assay: Antimicrobial activity against Alternaria alternata by broth microdilution method; in short: as §1
Trichosporon asahii = assay: Antimicrobial activity against Trichosporon asahii by broth microdilution method; in short: as §4
Rhizomucor = assay: Antimicrobial activity against Rhizomucor spp.by broth microdilution method; in short: as §3
Fusarium oxysporum = assay: Antimicrobial activity against Fusarium oxysporum by broth microdilution method; in short: as §1
Aspergillus terreus = assay: Antimicrobial activity against Aspergillus terreus by broth microdilution method; in short: as §1
Trichosporon domesticum = assay: Antimicrobial activity against Trichosporon mycotoxinivorans by broth microdilution method; conditions: Apiotrichum domesticum
In short: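 Spanish human clinical isolates were tested as nonfermentative yeasts by broth microdilution. The method strictly followed the EUCAST recommendations, with a minor modification to improve growth, and the read-out was the MIC.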

[7] = Antimicrobial activity against Hormographiella aspergillata by broth microdilution method; conditions: Coprinopsis cinerea; in short: as §3
Paecilomyces lilacinus = assay: Antimicrobial activity against Paecilomyces lilacinus by broth microdilution method; conditions: Purpureocillium lilacinum; in short: as §3
Candida orthopsilosis = assay: Antimicrobial activity against Candida orthopsilosis by broth microdilution method; conditions: Lodderomyces orthopsilosis; in short: as §2
Candida metapsilosis = assay: Antimicrobial activity against Candida metapsilosis by broth microdilution method; conditions: Lodderomyces metapsilosis; in short: as §2
[Candida] intermedia = Antimicrobial activity against Candida intermedia by broth microdilution method; conditions: Sungouiella intermedia; in short: as §2
Scedosporium apiospermum = assay: Antimicrobial activity against Scedosporium apiospermum by broth microdilution method; in short: as §3
Aspergillus sclerotiorum = assay: Antimicrobial activity against Aspergillus sclerotiorum by broth microdilution method; in short: as §1
Aspergillus ustus = assay: Antimicrobial activity against Aspergillus ustus by broth microdilution method; in short: as §1
Fennellia nivea = assay: Antimicrobial activity against Aspergillus niveus by broth microdilution method; in short: as §1
Lomentospora prolificans = assay: Antimicrobial activity against Scedosporium prolificans by broth microdilution method; in short: as §3

CCC(C)n1ncn(-c2ccc(N3CCN(c4ccc(OCC5COC(Cn6cncn6)(c6ccc(Cl)cc6Cl)O5)cc4)CC3)cc2)c1=O (stereo not given) [ITRACONAZOLE]
MIC50 (Lewia infectoria): 2 µg/mL (≈ 2.83 µM)
MIC90 (Lewia infectoria): > 8 µg/mL
MIC50 (Beauveria bassiana): > 8 µg/mL
MIC90 (Beauveria bassiana): > 8 µg/mL
MIC50 (Pichia norvegensis): 0.12 µg/mL (≈ 0.17 µM)
MIC90 (Pichia norvegensis): > 8 µg/mL
MIC50 (Lecythophora hoffmannii): 0.12 µg/mL (≈ 0.17 µM)
MIC90 (Lecythophora hoffmannii): > 8 µg/mL
MIC50 (Cladosporium): 0.12 µg/mL (≈ 0.17 µM)
MIC90 (Cladosporium): > 8 µg/mL
MIC50 (Candida parapsilosis): 0.02 µg/mL (≈ 0.0283 µM)
MIC90 (Candida parapsilosis): 0.03 µg/mL (≈ 0.0425 µM)
MIC50 (Kluyveromyces marxianus): 0.02 µg/mL (≈ 0.0283 µM)
MIC90 (Kluyveromyces marxianus): 0.06 µg/mL (≈ 0.085 µM)
MIC50 (Trichosporon jirovecii): 0.5 µg/mL (≈ 0.709 µM)
MIC90 (Trichosporon jirovecii): > 8 µg/mL
MIC50 (Saccharomyces cerevisiae): 0.5 µg/mL (≈ 0.709 µM)
MIC90 (Saccharomyces cerevisiae): 2 µg/mL (≈ 2.83 µM)
MIC50 (Torulaspora delbrueckii): 0.12 µg/mL (≈ 0.17 µM)
MIC90 (Torulaspora delbrueckii): > 8 µg/mL
MIC50 (Neurospora sitophila): > 8 µg/mL
MIC90 (Neurospora sitophila): > 8 µg/mL
MIC50 [1]: > 8 µg/mL
MIC90 [1]: > 8 µg/mL
MIC50 (Fusarium proliferatum): > 8 µg/mL
MIC90 (Fusarium proliferatum): > 8 µg/mL
MIC50 (Rhodotorula mucilaginosa): 8 µg/mL (≈ 11.3 µM)
MIC90 (Rhodotorula mucilaginosa): > 8 µg/mL
MIC50 [2]: > 8 µg/mL
MIC90 [2]: > 8 µg/mL
MIC50 (Exophiala dermatitidis): 0.12 µg/mL (≈ 0.17 µM)
MIC90 (Exophiala dermatitidis): > 8 µg/mL
MIC50 (Fusarium verticillioides): > 8 µg/mL
MIC90 (Fusarium verticillioides): > 8 µg/mL
MIC50 [3]: 0.12 µg/mL (≈ 0.17 µM)
MIC90 [3]: > 8 µg/mL
MIC50 (Trichosporon dermatis): 0.5 µg/mL (≈ 0.709 µM)
MIC90 (Trichosporon dermatis): > 8 µg/mL
MIC50 [4]: 0.25 µg/mL (≈ 0.354 µM)
MIC90 [4]: > 8 µg/mL
MIC50 (Aspergillus fumigatus): 0.25 µg/mL (≈ 0.354 µM)
MIC90 (Aspergillus fumigatus): 0.5 µg/mL (≈ 0.709 µM)
MIC50 (Paecilomyces variotii): 0.06 µg/mL (≈ 0.085 µM)
MIC90 (Paecilomyces variotii): 0.25 µg/mL (≈ 0.354 µM)
MIC50 (Wickerhamomyces anomalus): 0.12 µg/mL (≈ 0.17 µM)
MIC90 (Wickerhamomyces anomalus): > 8 µg/mL
MIC50 [5]: 0.12 µg/mL (≈ 0.17 µM)
MIC90 [5]: > 8 µg/mL
MIC50 (Rhodotorula glutinis): 0.5 µg/mL (≈ 0.709 µM)
MIC90 (Rhodotorula glutinis): > 8 µg/mL
MIC50 (Scytalidium hyalinum): 0.12 µg/mL (≈ 0.17 µM)
MIC90 (Scytalidium hyalinum): > 8 µg/mL
MIC50 (Candida albicans): 0.02 µg/mL (≈ 0.0283 µM)
MIC90 (Candida albicans): 0.03 µg/mL (≈ 0.0425 µM)
MIC50 [6]: > 8 µg/mL
MIC90 [6]: > 8 µg/mL
MIC50 (Fusarium reticulatum): > 8 µg/mL
MIC90 (Fusarium reticulatum): > 8 µg/mL
MIC50 (Alternaria alternata): 0.5 µg/mL (≈ 0.709 µM)
MIC90 (Alternaria alternata): > 8 µg/mL
MIC50 (Trichosporon asahii): 0.5 µg/mL (≈ 0.709 µM)
MIC90 (Trichosporon asahii): > 8 µg/mL
MIC50 (Rhizomucor): > 8 µg/mL
MIC90 (Rhizomucor): > 8 µg/mL
MIC50 (Fusarium oxysporum): > 8 µg/mL
MIC90 (Fusarium oxysporum): > 8 µg/mL
MIC50 (Aspergillus terreus): 0.25 µg/mL (≈ 0.354 µM)
MIC90 (Aspergillus terreus): 0.5 µg/mL (≈ 0.709 µM)
MIC50 (Trichosporon domesticum): 0.5 µg/mL (≈ 0.709 µM)
MIC90 (Trichosporon domesticum): > 8 µg/mL
MIC50 [7]: > 8 µg/mL
MIC90 [7]: > 8 µg/mL
MIC50 (Paecilomyces lilacinus): > 8 µg/mL
MIC90 (Paecilomyces lilacinus): > 8 µg/mL
MIC50 (Candida orthopsilosis): 0.12 µg/mL (≈ 0.17 µM)
MIC90 (Candida orthopsilosis): > 8 µg/mL
MIC50 (Candida metapsilosis): 0.12 µg/mL (≈ 0.17 µM)
MIC90 (Candida metapsilosis): > 8 µg/mL
MIC50 ([Candida] intermedia): 0.12 µg/mL (≈ 0.17 µM)
MIC90 ([Candida] intermedia): > 8 µg/mL
MIC50 (Scedosporium apiospermum): 1 µg/mL (≈ 1.42 µM)
MIC90 (Scedosporium apiospermum): > 8 µg/mL
MIC50 (Aspergillus sclerotiorum): 0.5 µg/mL (≈ 0.709 µM)
MIC90 (Aspergillus sclerotiorum): > 8 µg/mL
MIC50 (Aspergillus ustus): 0.5 µg/mL (≈ 0.709 µM)
MIC90 (Aspergillus ustus): > 8 µg/mL
MIC50 (Fennellia nivea): 0.5 µg/mL (≈ 0.709 µM)
MIC90 (Fennellia nivea): > 8 µg/mL
MIC50 (Lomentospora prolificans): > 8 µg/mL
MIC90 (Lomentospora prolificans): > 8 µg/mL
